From PubChem
Tn7 DDE FP: inhibitors of Tn7 peptide binding to human fibrin DD(E); P02675; FP displacement of FITC-Tn7 peptide from fibrin DD(E); 0% = median of compound wells per plate; 370,000 compounds, 0.13% hits; inhibition, % at 8.3 µM;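 active means inhibition above the mean of compounds falling within the control limits plus 3 SD of them, cut at about 14% in these data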;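 further: 0% = plate median of compound wells and 100% = 10 µM Aha-Tn7 peptide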
Target sequence (P02675 whole entry, looked up): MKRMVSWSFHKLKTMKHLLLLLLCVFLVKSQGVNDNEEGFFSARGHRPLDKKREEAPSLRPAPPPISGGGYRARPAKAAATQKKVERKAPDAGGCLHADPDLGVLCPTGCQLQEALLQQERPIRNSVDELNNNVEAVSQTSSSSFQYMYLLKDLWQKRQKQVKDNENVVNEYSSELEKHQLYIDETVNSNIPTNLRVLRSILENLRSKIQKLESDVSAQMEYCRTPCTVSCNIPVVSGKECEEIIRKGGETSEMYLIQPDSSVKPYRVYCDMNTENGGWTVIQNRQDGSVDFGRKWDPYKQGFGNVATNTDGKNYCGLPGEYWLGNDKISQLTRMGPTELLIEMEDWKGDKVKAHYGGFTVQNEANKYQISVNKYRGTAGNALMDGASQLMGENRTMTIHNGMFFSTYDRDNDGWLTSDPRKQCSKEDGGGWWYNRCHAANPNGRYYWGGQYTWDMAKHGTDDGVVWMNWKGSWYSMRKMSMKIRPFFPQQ
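Test system: human clot-derived fibrin DD(E) complex / Quantity: 2 µM final DD(E) protein / Incubation: 10 min plus 3 h, room temperature / Measured by: fluorescence polarization / Benchmarks: high control of 10 µM Aha-Tn7 peptide / Replicates: singlicate testing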
CRFR2-BP ag: CRF-BP/CRF-R2 complex agonism; HEK293 CRF-R2/CRF-BP, calcium dye fluorescence (FLIPR); percent of saturating CRF peptide response; activation, % at 13.2 µM; 350,000 compounds, 0.46% hits; AID 588473;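 active means activation of at least 50%, plus an integration ratio under a set limit after plate pattern correction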;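 further: plate controls were neutral control wells without compound for no effect and CRF at EC100 for full effect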
Tn6 DDE FP: inhibitors of Tn6 peptide binding to human fibrin DD(E). Fibrin DD(E) TRITC-Tn6 fluorescence polarization displacement. inhibition, % at 8.3 µM. P02675. 370,000 compounds, 0.21% hits. AID 720509;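 active means inhibition above a per-campaign cutoff: mean of compounds within control limits plus 3 SD, cut at about 15% in these data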;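 further: 0% = median of all compound wells on the plate and 100% = blocking peptide control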
CRFR2-BP antag: antagonists of CRF-binding protein/CRF-R2 receptor complex; HEK293 CRF-R2/CRF-BP, CRF-induced calcium fluorescence; inhibition, % at 11.8 µM; 350,000 compounds, 0.59% hits; AID 588475;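 active means inhibition of the ligand-induced calcium signal above about 50% at the single tested concentration, limit read from the data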
DDE Tn6 FP ctr: DD(E)-Tn6 binding inhibition, counter-screen | shares compounds with Tn6 DDE FP | Fibrin DD(E), TRITC-Tn6 fluorescence polarization displacement; 0% = median of compound wells, not DMSO | inhibition, % at 8.3 µM | 680 compounds, 2% hits | AID 720621;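 active means inhibition above the mean of test compounds lying between the control limits plus 3 SD of those, cut at about 14% in these data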;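 further: 0% = median of compound wells and 100% = wells with Aha-Tn7 blocking peptide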
DDE Tn6 confirm: confirmation of inhibitors of Tn6 binding to human fibrin DD(E); shares compounds with Tn6 DDE FP; FP displacement of TRITC-Tn6 peptide from DD(E); 0% = per-plate median of test wells; inhibition, % at 8.3 µM; 680 compounds, 10% hits;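 active means inhibition above the mean of compounds lying within the control limits plus 3 SD, cut at about 16% in these data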;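 further: 100% = high control wells holding a competing inhibitor peptide at 10 µM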
An asterisk follows results filed as active; · = no result shown. This is a sample that favours compounds with a hit; in the whole collection about 1.2% have one here.

SMILES	Tn7 DDE FP	CRFR2-BP ag	Tn6 DDE FP	CRFR2-BP antag	DDE Tn6 FP ctr	DDE Tn6 confirm
CCn1c(=S)sc2c(=O)n(-c3ccccc3)c(=S)[nH]c21	4	-1	18*	14	8	-15
CCCn1c(NC(=O)c2ccccc2)nc(Cc2ccccc2)c1Cc1ccccc1	6	·	0	·	·	·
CC(C)N1CCc2c(sc(NC(=O)C(F)F)c2-c2nc3ccccc3s2)C1	-3	·	4	·	·	·
COC(=O)C1CN(C2CCCC2)CCS(=O)(=O)N1Cc1cn(Cc2ccccc2)nn1 (stereo not drawn)	-3	·	3	·	·	·
CCCCCCCCN1C(=O)[C@@H](CC(=O)NCCC(C)C)C[C@@]2(C(=O)OC)C1=C[C@H](C(C)(C)C)O[C@@H]2C	-5	·	16*	·	2	-4
C[C@H](CO)N1C[C@H](C)[C@@H](CN(C)S(C)(=O)=O)Oc2ccc(NC(=O)Nc3ccc(C(F)(F)F)cc3)cc2C1=O	-6	-1	-7	11	·	·
O=C(COC(=O)C1CC1)Nc1ccc(OC(F)F)cc1	6	0	15*	10	-2	-5
N#CCC[C@H]1CC[C@]2(CCCN(C(=O)c3ccccc3)C2)O1	0	·	1	·	·	·
CCC[C@H]1[C@@H](OC(=O)NC2CCCCC2)CC[C@@]23CCCN2C(=O)CCC[C@@H]13	-7	·	9	·	·	·
Cc1nn(C)c(Oc2cccc(Cl)c2)c1C(=O)Nc1ccc(F)cc1F	-1	0	-1	14	·	·
COc1cc(NC(=O)CSc2ncnc3c2cnn3Cc2ccccc2)cc(OC)c1	-1	4	-8	22	·	·
O=c1[nH]nc(SCc2ccccc2Cl)n1-c1ccc2c(c1)OCCO2	3	-2	16*	-5	-6	-7
Cc1nn(-c2ccc(F)cc2)c2c1cc(C#N)c1nc3ccccc3n12	-1	-1	16*	-4	0	-1
O=C(CCc1nnc2ccc(NCc3ccco3)nn12)N1CCN(c2ccccc2F)CC1	4	2	1	52*	·	·
OCCCNc1nc(-c2ccccc2)c2cc(Br)ccc2n1	-5	9	5	-25	·	·
O=C(CSc1nnc(-c2cccnc2)n1Cc1ccco1)Nc1ccc(F)cc1Cl	2	·	2	·	·	·
COc1ccc(-n2cc(COC(=O)NCCc3c[nH]c4ccccc34)nn2)cc1	-5	·	-3	·	·	·
Cc1ccc2oc(=O)c(/C=C(\O)C(C)(C)C)nc2c1	-6	0	0	5	·	·
COCC(=O)NCc1ccc2c(c1)cc(C)n2C	3	1	21*	9	1	0
CC1CCCN(CCCNC(=O)c2ccc3c(c2)N(Cc2cccc(Cl)c2)C(=O)c2ccccc2S3=O)C1 (stereo not drawn)	5	3	16*	-23	-2	-5
COc1ccc(CCN2CC(C(=O)OCC(=O)c3c(N)n(CC(C)C)c(=O)n(C)c3=O)CC2=O)cc1OC (stereo not drawn)	1	-2	44*	7	4	-4
COc1ccc(S[C@]2(C(=O)N3CCOCC3)CC(=O)N(c3ccc(Cl)cc3)[C@@H]2c2ccc(OC)cc2)cc1	-4	·	9	·	·	·
COc1ccc(OCC(=O)Nc2cc3c(cc2C(=O)O)OCCCO3)cc1	7	0	17*	7	5	1
O=c1c2cccnc2[nH]c(=S)n1CCCN1CCN(c2ccccc2F)CC1	7	0	17*	-33	1	-1
COC(=O)[C@]12C[C@H](CC(=O)N3CCCCC3)C(=O)N(CCc3ccc(OC)c(OC)c3)C1=C[C@H](COCc1ccccc1)O[C@@H]2C	1	·	-3	·	·	·
O=C(NNC(=S)NC1CCCCC1)c1sc2ccccc2c1Cl	-5	6	-2	12	·	·
Cc1cc(NC(=O)CCCSc2nc(-c3ccco3)cc(C(F)(F)F)n2)no1	-1	1	-6	-9	·	·
Cc1cc2cc(CNC(=O)COc3ccccc3)ccc2n1C	3	2	46*	15	4	9
